ChEMBL document CHEMBL1151715, “Novel D-xylose derivatives stimulate muscle glucose uptake by activating AMP-activated protein kinase alpha” (J Med Chem, 2008)
Active and inactive are the calls of the source. No cut-off for these calls is given here.

Assays:
L6 [1] = experiment: Effect on [3H]2-deoxy-D-glucose uptake in rat L6 cells at 100 uM relative to control; type: functional
Outline: (§1)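 L6 myotubes were held in αMEM with 2% FCS and 23.0 mM D-glucose for 24 h. They were then treated with increasing concentrations in medium with 10% FCS and 23.0 mM D-glucose for 7 or 18 h; vehicle controls ran 18 h. After washing, uptake was measured with 0.1 mM dGlc plus 1.3 µCi/mL [3H]dGlc in PBS pH 7.4 for 5 min at room temperature. Ice-cold PBS stop, SDS lysis, scintillation counting; basal rate set to 100%.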

[2] = Cytotoxicity against rat L6 cells by MTT assay; type: cell-based
Outline: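 MTT assay on L6 myotubes after the treatment incubations: MTT at 2 mg/mL in αMEM for 30 min at 37 °C, formazan dissolved in DMSO, absorbance read at 570 nm.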

Homo sapiens = organism: Homo sapiens; experiment: Activation of 5-AMP-induced AMPKalpha in human skeletal muscle cells assessed as […] phosphorylation at 4 mM relative to control
Outline: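 Primary human skeletal muscle myoblasts (rectus abdominis, donor) were differentiated into myotubes using the supplier's protocol. The agent was given at 4 mM for 1 h. Whole-cell lysates were separated by SDS-PAGE and Western blotted for AMPKα and […]-AMPKα, with HRP anti-rabbit IgG and ECL detection. Bands were quantified by film densitometry.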

L6 [3] = experiment: Effect on [3H]2-deoxy-D-glucose uptake in rat L6 cells at 150 uM relative to control; type: functional; outline: as §1
L6 [4] = experiment: Effect on [3H]2-deoxy-D-glucose uptake in rat L6 cells at 5 mM after 7 hrs relative to control in presence of insulin; type: functional, cell-based
Outline: (§2)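 L6 myotubes were preconditioned 24 h at 23.0 mM D-glucose, then given fresh αMEM with 23.0 mM D-glucose plus agent for 7 h. Insulin (200 nM) was added for the last 30 min. A 5-min [3H]dGlc uptake (0.1 mM dGlc, 1.3 µCi/mL) was run in PBS at room temperature, with the 23.0 mM glucose basal rate set to 100%.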

L6 [5] = experiment: Increase in [3H]2-deoxy-D-glucose uptake in rat L6 cells preincubated with 23 mM D-glucose for 24 hrs at 5 mM after 7 hrs relative to control; type: functional; outline: as §2
L6 [6] = experiment: Effect on [3H]2-deoxy-D-glucose uptake in rat L6 cells at 20 mM upto 48 hrs relative to control; type: functional
L6 [7] = experiment: Effect on [3H]2-deoxy-D-glucose uptake in rat L6 cells at 50 uM relative to control; type: functional; outline: as §1

Compound	fold change (FC) (L6 [1])	MCC [2] [µM]	also measured
CCCS[C@@H]1OC[C@@H](O)[C@H](O)[C@H]1O	0.92	200	–
NC(=O)c1ncn([C@@H]2O[C@H](COP(=O)(O)O)[C@@H](O)[C@H]2O)c1N	–	–	Activity (Homo sapiens): Active
O[C@H]1OC[C@@H](OCc2ccccc2)[C@H](OCc2ccccc2)[C@H]1OCc1ccccc1	0.94	200	–
CCCCCCCCCCCC(=O)S[C@@H]1OC[C@@H](O)[C@H](O)[C@H]1O	–	400	fold change (FC) (L6 [3]): 0.98
CO[C@@H]1OC[C@@H](OC(=O)c2ccccc2)[C@H](OC(=O)c2ccccc2)[C@H]1OC(=O)c1ccccc1	–	250	fold change (FC) (L6 [3]): 1.01
CCCO[C@H]1[C@H](O)COC(O)[C@@H]1O (stereo not given in full)	–	–	Activity (L6 [4]): Active; fold change (FC) (L6 [5]): 3.89
O[C@@H]1[C@@H](O)[C@@H](OCc2ccccc2)OC[C@H]1O	0.9	500	–
CCCCO[C@H]1[C@H](O)COC(O)[C@@H]1O (stereo not given in full)	–	1000	fold change (FC) (L6 [6]): 0.94
CO[C@H]1OC[C@@H](O)[C@H](O)[C@H]1O	–	–	Activity (L6 [4]): Active; fold change (FC) (L6 [5]): 1.98
CC1(C)OC[C@H]2O[C@@H]3OC(C)(C)O[C@@H]3[C@H]2O1	–	100	fold change (FC) (L6 [7]): 1.08
COC(OC)[C@@H]1OC(c2ccccc2)O[C@@H]2COC(c3ccccc3)O[C@@H]21 (stereo not given in full)	–	300	fold change (FC) (L6 [3]): 1.06
CO[C@@H]1COC(O)[C@H](O)[C@H]1O (stereo not given in full)	–	50000	fold change (FC) (L6 [6]): 0.99
CO[C@@H]1OC[C@@H](OC(=O)C(C)(C)C)[C@H](OC(=O)C(C)(C)C)[C@H]1OC(=O)C(C)(C)C	1.03	150	–
